Experimental data as given in the RNAGym collection of RNA variant scans (doi:10.1126/science.aae0568).
Fewer inactive variants are shown than the library holds.

B1: tRNA (parent)
chain: GUUCCGUUGGCGUAAUGGUAACGCGUCUCCCUCCUAAGGAGAAGACUGCGGGUUCGAGUCCCGUACGGAACG

Variants of: B1
Assay: yeast fitness relative to wild type (ratio to wild type); higher = fitter; tRNA-Arg(CCU), competitive growth, 37 C, YPD
Procedure, shortened: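 Gene amplicons from the start population and from each of six end populations were read by 100-nucleotide paired-end sequencing. Those end populations came from pooled Saccharomyces cerevisiae strains carrying tRNA-Arg(CCU) gene variants at the native locus, competed in YPD at 37°C for 24 hours. Fitness relative to wild type was worked out from changes in genotype frequencies. Genotypes needed ≥ 100 starting reads, and estimates < 0.5 were set to 0.5.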

Row | Variant | yeast fitness
1 | G23C C30G A70G | ≤ 0.5
2 | C24A C29G C60U | ≤ 0.5
3 | G23C G67C | 0.58
4 | G23U A40G G63A | ≤ 0.5
5 | G23C G68C | 0.697
6 | C24A C31U A42C U64A | ≤ 0.5
7 | G23C C31G G44C U47A A69C | ≤ 0.5
8 | G23C C24U U59A | ≤ 0.5
9 | C24A C31U A42C C66U | ≤ 0.5
10 | G23C G48A | 0.668
11 | G23C G48C | 0.686
12 | C24A C27U C30U G52C | 0.596
13 | C24A C31G G38C | ≤ 0.5
14 | G23C C49G A70C | ≤ 0.5
15 | G23C U28A G39A G48A C61G C66G | ≤ 0.5
16 | C24A A42G C49U U59G C62A | 0.547
17 | C24A C31G C34U | 0.616
18 | C24A C31A A43U C55U | 0.674
19 | G23C U64A | 0.564
20 | G23C C24G C33G A40U C49A | ≤ 0.5
21 | C24A C27A U28A | 0.53
22 | G23C C33G A42U C66A | 0.643
23 | G23C C31U C49U | 0.58
24 | C24A A45G U54C C62U | ≤ 0.5

Row | Variant | yeast fitness
25 | C24A A43G U54C | 0.606
26 | G23C C33A | ≤ 0.5
27 | C24A G25A U47C G52C | ≤ 0.5
28 | G23C U26A G50A A65C | 0.533
29 | C24A C31A G63U U64G | ≤ 0.5
30 | G23C C24U A36G A57U G63A | ≤ 0.5
31 | G23C C29A A45U | ≤ 0.5
32 | G23C C62G C66A | ≤ 0.5
33 | G23C U28G A42U U59A | ≤ 0.5
34 | C24A A69C | 0.724
35 | C24A A69U | 0.752
36 | C24A C29A G44A C46G | 0.583
37 | G23C U32C A45U | 0.605
38 | C24A A57C C60U G67C | ≤ 0.5
39 | C24A G52C A57C | 0.561
40 | C24A C30U U64G | ≤ 0.5
41 | G23C C33G C46A | 0.53
42 | C24A G25A U47C | ≤ 0.5
43 | C24A G51A C66U | ≤ 0.5
44 | C24A A43C A65G | ≤ 0.5
45 | G23U A43C | 0.605
46 | G23U A43G | 0.758
47 | C24A G38A U47A C55G C61U | ≤ 0.5
48 | C24A C29G G51C U54A | ≤ 0.5

Row | Variant | yeast fitness
49 | C24A C29G C33G | 0.619
50 | G23C C33U A42G A43C U64A C66A A69C A70C | ≤ 0.5
51 | G23C C34U A36U | ≤ 0.5
52 | G23C C29A G44A | 0.608
53 | G23C C27G U53C C62A | 0.619
54 | C24A G51C G52C | ≤ 0.5
55 | C24A U32C C33U U54C | 0.602
56 | C24A A65C | 0.725
57 | G23C C27U C30U | 0.53
58 | C24A U26G A43C C62G G63A C66G | 0.514
59 | G23U C24G C27U A69C | ≤ 0.5
60 | G23C C30G G67A | ≤ 0.5
61 | G23C C49G A57G A70U | ≤ 0.5
62 | G23U C24G C62A | ≤ 0.5
63 | C24A G63A | 0.658
64 | C24A C29U C61U C66G | 0.544
65 | C24A C34U G52A | ≤ 0.5
66 | C24A C31A A65C | ≤ 0.5
67 | C24A C27G C29G G52C | 0.996
68 | G23C C55G G67A | 0.526
69 | C24A C27U U54C U59C | 0.551
70 | C24A A37C G38A G58C G63C | ≤ 0.5
71 | C24A C31U A42C A65C | ≤ 0.5
72 | C24A G58A A70G | 0.574

Row | Variant | yeast fitness
73 | G23C C30G A65C | ≤ 0.5
74 | C24A C31U A42C | 0.529
75 | G23C C46A G56A C62U | 0.758
76 | C24A C33G C34U G58C | 0.551
77 | G23C C29G A43U G50A | 0.702
78 | G23C C55U | ≤ 0.5
79 | C24A C29G A45G U54A | ≤ 0.5
80 | C24A G39C A57U A70C | ≤ 0.5
81 | G23C C27U A45G G52A G58A | ≤ 0.5
82 | C24A G58C C62U | ≤ 0.5
83 | C24A A37G A57G G63A A65G | ≤ 0.5
84 | G23C C24A C30G A40U U47A G51C G63A C66A A69U | 0.54
85 | G23C G25A C30G A65C | ≤ 0.5
86 | C24A C31A C33A C60A | ≤ 0.5
87 | C24A G41A | 0.738
88 | G23C C30G C49U A65C | ≤ 0.5
89 | C24A C31U G38A G58C | ≤ 0.5
90 | C24A C29G U35A A43C | 0.929
91 | C24A C31U C55A C60A | ≤ 0.5
92 | C24A A36U C61A | 0.509
93 | G23C G50C G63C G67A | 0.64
94 | C24A C55G C60G | 0.528
95 | C24A C55G C60A | ≤ 0.5
96 | C24A C29U G50A A65G C66U | ≤ 0.5

Row | Variant | yeast fitness
97 | G23C C27A G56A A57U A69U | ≤ 0.5
98 | C24A A40G C49A | ≤ 0.5
99 | G23C U47C | 0.681
100 | G23C U47A | 0.705
101 | C24A A45U | 0.57
102 | C24A A45G | 0.626
103 | G23C C29A C49U | 0.596
104 | G23C C31A | 0.633
105 | G23C C31G | 0.654
106 | C24A C46A G63A | 0.793
107 | C24A C31G G51C C55U G58C A70U | ≤ 0.5
108 | G23C C31G A40U G51A A57C | ≤ 0.5
109 | G23C C31G C33A A57U U59A G63A | ≤ 0.5
110 | G23C C27G U35G C62A | 0.59
111 | G23C U28A A36C | ≤ 0.5
112 | G23C C27G A45G G52A C66A | 0.634
113 | C24A G39A C60A | ≤ 0.5
114 | G23C C55G C60A | ≤ 0.5
115 | G23C C49U G52C C60U C61G | ≤ 0.5
116 | G23C C24U | 0.61
117 | G23C C24G | 0.783
118 | C24A G39C A42G | ≤ 0.5
119 | G23C C24G G63C A65U | ≤ 0.5
120 | C24A C31U A36G A37G G48A U53G | 0.653

Row | Variant | yeast fitness
121 | C24A A37G C55U C60G | ≤ 0.5
122 | G23C G38C C49G | 0.534
123 | C24A C30U G38C G58C | ≤ 0.5
124 | C24A A40G G48A C49A C61G | ≤ 0.5
125 | G23C C33U A43U A45C | ≤ 0.5
126 | G23C G56A A57G | ≤ 0.5
127 | C24A C66U | 0.691
128 | C24A | 0.747
129 | G23C G48C A69U | ≤ 0.5
130 | G23C C49U C55G | ≤ 0.5
131 | G23C G50A C61U | ≤ 0.5
132 | C24A C33U A57U U59G | ≤ 0.5
133 | C24A A36U G41C | ≤ 0.5
134 | C24A G48C G67C | ≤ 0.5
135 | C24A C49U C62U | 0.654
136 | C24A A43U G48A | ≤ 0.5
137 | C24A A43U G48C | ≤ 0.5
138 | G23C U59A | 0.704
139 | C24A G44C U59A | ≤ 0.5
140 | C24A C30G | ≤ 0.5
141 | C24A C29G C30G C49U | ≤ 0.5
142 | G23C U54G | ≤ 0.5
143 | G23C U54A | ≤ 0.5
144 | G23C C60U | ≤ 0.5

Row | Variant | yeast fitness
145 | G23C C60G | ≤ 0.5
146 | G23C C60A | 0.72
147 | G23U G63A | 0.609
148 | C24A C33A G51C C62U | ≤ 0.5
149 | C24A C29G U35A A57U | 0.515
150 | C24A G39C | 0.705
151 | G23C G44C C49U A57C | ≤ 0.5
152 | G23C C24A C49A U54C | 0.655
153 | C24A A36U A43C C55A G56A | ≤ 0.5
154 | G23C C29U | 0.604
155 | G23C C29A | 0.548
156 | C24A U28C G56A | ≤ 0.5
157 | C24A A36U A37C | ≤ 0.5
158 | C24A G38C G48C | ≤ 0.5
159 | C24A G38C G48A | ≤ 0.5
160 | G23U G38C A57G | ≤ 0.5
161 | G23C U32A C49A U54G | ≤ 0.5
162 | G23C U47A A57G G58C | ≤ 0.5
163 | C24A C49U U59G C62U A70G | ≤ 0.5
164 | G23C U32A | 0.565
165 | G23C U32C | 0.72
166 | G23C C24G C34G C61U | ≤ 0.5
167 | G23C U47G C62G G68A | ≤ 0.5
